Test results taken from ChEMBL document CHEMBL2086267, “Discovery of N6-phenyl-1H-pyrazolo[3,4-d]pyrimidine-3,6-diamine derivatives as novel CK1 inhibitors using common-feature pharmacophore model based virtual screening and hit-to-lead optimization” (Eur J Med Chem, 2012).

Key:
[1] = target: T1, Casein kinase I isoform alpha (Homo sapiens, UniProt P48729); assay: Inhibition of CK1 using KRRRALS(p)VASLPGL as substrate after 40 mins by scintillation counter
Target sequence in this assay (P48729 whole entry, canonical isoform): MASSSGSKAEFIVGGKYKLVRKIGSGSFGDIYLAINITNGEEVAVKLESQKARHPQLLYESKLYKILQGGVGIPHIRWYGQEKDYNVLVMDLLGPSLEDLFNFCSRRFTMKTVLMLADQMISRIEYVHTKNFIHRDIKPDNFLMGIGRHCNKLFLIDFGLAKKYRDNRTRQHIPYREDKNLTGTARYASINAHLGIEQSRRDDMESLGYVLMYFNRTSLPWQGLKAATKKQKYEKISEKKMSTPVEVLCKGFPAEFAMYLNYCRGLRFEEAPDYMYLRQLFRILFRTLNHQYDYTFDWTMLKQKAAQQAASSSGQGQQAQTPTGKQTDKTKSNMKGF

[2] = target: Vascular endothelial growth factor receptor 2 (Homo sapiens) (UniProt P35968); assay: Inhibition of KDR at 10 uM
Sequence of Vascular endothelial growth factor receptor 2 (Homo sapiens) (P35968 whole entry): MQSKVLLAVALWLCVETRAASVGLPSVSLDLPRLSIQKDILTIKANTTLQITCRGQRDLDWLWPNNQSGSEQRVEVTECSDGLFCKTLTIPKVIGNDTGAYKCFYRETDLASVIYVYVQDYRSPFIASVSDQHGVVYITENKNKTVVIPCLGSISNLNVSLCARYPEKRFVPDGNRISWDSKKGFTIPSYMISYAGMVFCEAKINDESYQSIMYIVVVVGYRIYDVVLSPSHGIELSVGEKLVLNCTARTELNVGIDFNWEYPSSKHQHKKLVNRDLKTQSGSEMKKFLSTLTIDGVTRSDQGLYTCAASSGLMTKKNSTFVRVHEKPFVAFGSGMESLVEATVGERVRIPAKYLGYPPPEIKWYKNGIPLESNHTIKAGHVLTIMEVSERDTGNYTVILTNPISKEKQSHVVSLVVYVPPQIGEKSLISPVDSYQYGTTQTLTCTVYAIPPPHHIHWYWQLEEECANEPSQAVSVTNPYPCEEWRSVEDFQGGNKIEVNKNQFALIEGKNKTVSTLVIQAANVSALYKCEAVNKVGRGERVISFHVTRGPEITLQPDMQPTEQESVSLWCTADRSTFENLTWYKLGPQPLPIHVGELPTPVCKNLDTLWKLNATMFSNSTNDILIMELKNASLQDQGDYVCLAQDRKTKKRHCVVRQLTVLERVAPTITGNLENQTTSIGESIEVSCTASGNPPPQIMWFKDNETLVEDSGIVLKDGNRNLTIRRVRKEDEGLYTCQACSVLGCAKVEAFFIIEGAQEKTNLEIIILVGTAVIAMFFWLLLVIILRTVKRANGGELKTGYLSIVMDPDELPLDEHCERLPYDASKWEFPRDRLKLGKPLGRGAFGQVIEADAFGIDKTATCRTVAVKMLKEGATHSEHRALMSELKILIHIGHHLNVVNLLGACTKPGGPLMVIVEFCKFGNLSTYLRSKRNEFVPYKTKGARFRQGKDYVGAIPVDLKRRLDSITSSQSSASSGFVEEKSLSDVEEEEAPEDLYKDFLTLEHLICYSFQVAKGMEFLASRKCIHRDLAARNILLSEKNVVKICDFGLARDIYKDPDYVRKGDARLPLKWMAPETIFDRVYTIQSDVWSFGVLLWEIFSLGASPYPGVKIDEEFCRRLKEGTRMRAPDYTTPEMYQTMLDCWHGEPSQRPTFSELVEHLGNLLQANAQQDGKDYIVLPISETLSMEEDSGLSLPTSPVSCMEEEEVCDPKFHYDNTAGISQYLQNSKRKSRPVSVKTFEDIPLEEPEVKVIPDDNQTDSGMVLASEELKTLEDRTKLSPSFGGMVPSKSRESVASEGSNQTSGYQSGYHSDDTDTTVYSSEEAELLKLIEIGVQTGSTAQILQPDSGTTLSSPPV
How it was run: (§1)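 Kinase inhibition was tested through a commercial kinase profiling service. Each assay was run twice and mean activity calculated.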

[3] = target: Serine/threonine-protein kinase mTOR (Homo sapiens) (UniProt P42345); assay: Inhibition of mTOR at 10 uM; how it was run: as §1
[4] = target: Cyclin-dependent kinase 1 (Homo sapiens) (UniProt P06493); assay: Inhibition of CDK1 at 10 uM; how it was run: as §1
Sequence of Cyclin-dependent kinase 1 (Homo sapiens) (P06493 whole entry, looked up): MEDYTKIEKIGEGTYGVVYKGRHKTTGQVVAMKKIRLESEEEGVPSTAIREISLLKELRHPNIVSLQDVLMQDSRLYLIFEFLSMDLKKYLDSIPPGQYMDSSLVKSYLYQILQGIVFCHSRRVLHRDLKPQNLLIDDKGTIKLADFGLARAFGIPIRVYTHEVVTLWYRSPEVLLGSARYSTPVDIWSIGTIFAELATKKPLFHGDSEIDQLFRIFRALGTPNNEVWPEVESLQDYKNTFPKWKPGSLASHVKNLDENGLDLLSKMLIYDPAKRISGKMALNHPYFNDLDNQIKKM

[5] = target: Fibroblast growth factor receptor 2 (Homo sapiens) (UniProt P21802); assay: Inhibition of FGFR2 at 10 uM; how it was run: as §1
Sequence of Fibroblast growth factor receptor 2 (Homo sapiens) (P21802 22-821 limits assumed): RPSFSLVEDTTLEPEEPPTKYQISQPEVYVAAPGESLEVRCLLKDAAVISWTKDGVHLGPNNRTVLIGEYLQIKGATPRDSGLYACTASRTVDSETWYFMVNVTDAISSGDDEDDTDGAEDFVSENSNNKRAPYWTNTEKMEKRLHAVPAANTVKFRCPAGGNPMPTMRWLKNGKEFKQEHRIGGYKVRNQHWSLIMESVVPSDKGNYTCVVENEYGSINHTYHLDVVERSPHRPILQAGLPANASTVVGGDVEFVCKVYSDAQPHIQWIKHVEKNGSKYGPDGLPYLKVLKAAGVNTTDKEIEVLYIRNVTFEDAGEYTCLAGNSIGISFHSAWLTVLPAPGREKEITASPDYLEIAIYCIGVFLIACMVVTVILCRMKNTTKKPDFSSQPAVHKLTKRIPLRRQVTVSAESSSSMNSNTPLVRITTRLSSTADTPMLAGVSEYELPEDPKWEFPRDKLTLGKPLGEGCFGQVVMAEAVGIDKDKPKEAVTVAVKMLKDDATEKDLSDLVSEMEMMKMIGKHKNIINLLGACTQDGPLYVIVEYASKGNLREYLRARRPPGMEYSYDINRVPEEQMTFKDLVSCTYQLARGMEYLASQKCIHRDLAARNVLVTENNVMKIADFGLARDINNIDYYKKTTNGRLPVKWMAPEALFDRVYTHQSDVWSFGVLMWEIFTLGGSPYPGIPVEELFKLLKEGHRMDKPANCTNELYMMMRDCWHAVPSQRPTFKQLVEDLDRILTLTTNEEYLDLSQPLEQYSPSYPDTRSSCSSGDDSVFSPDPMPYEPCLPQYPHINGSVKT

[6] = target: Hepatocyte growth factor receptor (Homo sapiens) (UniProt P08581); assay: Inhibition of Met at 10 uM; how it was run: as §1
[7] = target: T1, Casein kinase I isoform alpha; assay: Inhibition of CK1 using KRRRALS(p)VASLPGL as substrate at 10 uM after 40 mins by scintillation counter
How it was run: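 Radiometric CK1 assay with substrate KRRRALS(p)VASLPGL and [γ-³³P]ATP plus 10 mM Mg acetate, in 20 mM MOPS, 1 mM EDTA, 0.01% Brij-35 and 5% glycerol. Reactions were spotted onto P30 filtermat, washed three times for 5 min in 75 mM phosphoric acid and once in methanol, dried, then scintillation counted. Run twice; mean activity reported.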

[8] = target: Serine/threonine-protein kinase PLK1 (Homo sapiens) (UniProt P53350); assay: Inhibition of Plk1 at 10 uM; how it was run: as §1
Sequence of Serine/threonine-protein kinase PLK1 (Homo sapiens) (P53350 whole entry): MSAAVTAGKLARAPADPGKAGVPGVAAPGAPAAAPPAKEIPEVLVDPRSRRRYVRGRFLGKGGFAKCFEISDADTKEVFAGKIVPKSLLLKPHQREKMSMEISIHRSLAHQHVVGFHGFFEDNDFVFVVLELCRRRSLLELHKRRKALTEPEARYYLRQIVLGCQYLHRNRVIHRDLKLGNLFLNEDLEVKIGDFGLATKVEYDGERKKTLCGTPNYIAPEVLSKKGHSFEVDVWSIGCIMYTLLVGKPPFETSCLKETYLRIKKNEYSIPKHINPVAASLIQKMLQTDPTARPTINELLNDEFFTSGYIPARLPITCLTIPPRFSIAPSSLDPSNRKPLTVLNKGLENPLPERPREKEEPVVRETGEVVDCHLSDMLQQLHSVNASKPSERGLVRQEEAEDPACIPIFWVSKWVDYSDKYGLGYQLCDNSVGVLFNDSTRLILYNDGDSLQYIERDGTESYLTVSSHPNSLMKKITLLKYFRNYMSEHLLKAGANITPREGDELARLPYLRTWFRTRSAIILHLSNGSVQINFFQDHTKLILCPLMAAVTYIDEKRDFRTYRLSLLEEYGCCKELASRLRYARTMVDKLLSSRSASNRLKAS

[9] = target: Platelet-derived growth factor receptor alpha (Homo sapiens) (UniProt P16234); assay: Inhibition of PDGFRalpha at 10 uM; how it was run: as §1
[10] = target: Epidermal growth factor receptor (Homo sapiens) (UniProt P00533); assay: Inhibition of EGFR at 10 uM; how it was run: as §1
[11] = target: Receptor-type tyrosine-protein kinase FLT3 (Homo sapiens) (UniProt P36888); assay: Inhibition of Flt3 at 10 uM; how it was run: as §1
Sequence of Receptor-type tyrosine-protein kinase FLT3 (Homo sapiens) (P36888 whole entry): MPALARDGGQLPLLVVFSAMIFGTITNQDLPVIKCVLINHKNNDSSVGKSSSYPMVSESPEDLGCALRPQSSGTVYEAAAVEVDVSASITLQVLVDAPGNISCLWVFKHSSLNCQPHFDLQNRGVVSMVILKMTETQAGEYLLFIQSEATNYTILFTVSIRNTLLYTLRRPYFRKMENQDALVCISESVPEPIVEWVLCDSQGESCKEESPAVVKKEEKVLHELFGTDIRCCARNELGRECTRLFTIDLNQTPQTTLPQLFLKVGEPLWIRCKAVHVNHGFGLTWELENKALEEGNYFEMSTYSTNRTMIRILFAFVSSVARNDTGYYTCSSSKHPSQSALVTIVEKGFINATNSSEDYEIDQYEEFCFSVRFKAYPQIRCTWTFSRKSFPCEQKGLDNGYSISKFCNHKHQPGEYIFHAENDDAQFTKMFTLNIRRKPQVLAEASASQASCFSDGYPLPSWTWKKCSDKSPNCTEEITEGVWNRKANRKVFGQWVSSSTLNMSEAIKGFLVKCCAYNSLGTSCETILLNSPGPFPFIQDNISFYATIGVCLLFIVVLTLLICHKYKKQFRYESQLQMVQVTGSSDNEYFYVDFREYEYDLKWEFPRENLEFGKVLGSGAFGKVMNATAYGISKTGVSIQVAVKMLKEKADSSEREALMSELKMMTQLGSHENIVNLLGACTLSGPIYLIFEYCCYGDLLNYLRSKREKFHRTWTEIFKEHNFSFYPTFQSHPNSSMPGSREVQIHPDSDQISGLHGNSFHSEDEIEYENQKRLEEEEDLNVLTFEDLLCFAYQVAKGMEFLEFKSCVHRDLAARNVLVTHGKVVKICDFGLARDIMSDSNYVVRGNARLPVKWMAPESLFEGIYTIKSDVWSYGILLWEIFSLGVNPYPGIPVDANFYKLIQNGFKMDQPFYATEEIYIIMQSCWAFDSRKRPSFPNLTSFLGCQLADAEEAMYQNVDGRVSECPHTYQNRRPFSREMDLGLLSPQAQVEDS

[12] = target: Tyrosine-protein kinase receptor UFO (Homo sapiens) (UniProt P30530); assay: Inhibition of Axl at 10 uM; how it was run: as §1
[13] = target: ALK tyrosine kinase receptor (Homo sapiens) (UniProt Q9UM73); assay: Inhibition of ALK at 10 uM; how it was run: as §1
[14] = target: Glycogen synthase kinase-3 alpha (Homo sapiens) (UniProt P49840); assay: Inhibition of GSK3alpha at 10 uM; how it was run: as §1
Sequence of Glycogen synthase kinase-3 alpha (Homo sapiens) (P49840 2-483 limits assumed): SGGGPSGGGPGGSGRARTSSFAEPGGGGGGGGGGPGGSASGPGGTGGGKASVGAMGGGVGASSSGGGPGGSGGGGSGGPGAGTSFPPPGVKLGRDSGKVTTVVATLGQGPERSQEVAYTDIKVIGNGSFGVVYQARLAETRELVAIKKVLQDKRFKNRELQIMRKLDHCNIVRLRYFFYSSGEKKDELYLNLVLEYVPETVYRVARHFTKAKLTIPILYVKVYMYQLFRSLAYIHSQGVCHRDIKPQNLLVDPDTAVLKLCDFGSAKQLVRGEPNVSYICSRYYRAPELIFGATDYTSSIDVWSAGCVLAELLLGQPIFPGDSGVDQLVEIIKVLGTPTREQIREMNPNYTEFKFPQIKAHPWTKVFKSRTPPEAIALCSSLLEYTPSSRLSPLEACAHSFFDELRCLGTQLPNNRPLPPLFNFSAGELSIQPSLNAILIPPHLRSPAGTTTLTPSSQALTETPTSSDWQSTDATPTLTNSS

Question: How did the IC50 [1] turn out when `CC[C@H](CO)Nc1nc(Nc2cccc(-c3ccccn3)c2)c2ncn(C(C)C)c2n1` was run?
Answer: Its IC50 is 0.014 µM.

Question: `Nc1[nH]nc2nc(Nc3cccc(NC(=O)Nc4ccc(F)c(Cl)c4)c3)ncc12` was tested. Which IC50 [1] did it give?
Answer: The IC50 was 0.078 µM.

Question: `CC(C)(C)c1cc(NC(=O)Nc2cccc(Nc3ncc4c(N)n[nH]c4n3)c2)n[nH]1` was tested. Which IC50 [1] did it give?
Answer: Its IC50 is 0.142 µM.

Question: Which IC50 [1] does the source give for `COc1cc(OC)c(C=C2C(O)=Nc3ccccc32)c(OC)c1` [IC261] here?
Answer: Its IC50 is 1 µM.

Question: `Nc1n[nH]c2nc(Nc3cccc(NC(=O)Nc4ccc(F)c(Cl)c4)c3)ncc12` was tested. Which inhibition [2] did it give?
Answer: The inhibition was 96%.

Question: What about the inhibition [3] of the same compound?
Answer: Its inhibition is 0%.

Question: And the inhibition [4]?
Answer: The inhibition was 42%.

Question: And the inhibition [5]?
Answer: The inhibition was 35%.

Question: And the inhibition [6]?
Answer: Its inhibition is 99%.

Question: What about the inhibition [7] of the same compound?
Answer: The inhibition was 100%.

Question: And the inhibition [8]?
Answer: The inhibition was 0%.

Question: And the inhibition [9]?
Answer: The inhibition was 82%.

Question: What about the inhibition [10] of the same compound?
Answer: Its inhibition is 92%.

Question: And the inhibition [11]?
Answer: The inhibition was 90%.

Question: And the inhibition [12]?
Answer: The inhibition was 46%.

Question: What about the inhibition [13] of the same compound?
Answer: Its inhibition is 26%.

Question: And the inhibition [14]?
Answer: Its inhibition is 34%.

Question: For `C[C@@H](NC(=O)Nc1cccc(Nc2ncc3c(N)[nH]nc3n2)c1)c1ccccc1`, which IC50 [1] is on record?
Answer: The IC50 was 2.47 µM.

Question: Which IC50 [1] does the source give for `NCCNS(=O)(=O)c1ccc(Cl)c2ccncc12` here?
Answer: Its IC50 is 10 µM.

Question: With `Nc1n[nH]c2nc(Nc3ccc(NC(=O)Nc4ccc(F)c(Cl)c4)cc3)ncc12` as the compound, how does the IC50 [1] read?
Answer: The IC50 was > 10 µM.

Question: How did the IC50 [1] turn out when `C[C@@H](NC(=O)Nc1ccc(Nc2ncc3c(N)n[nH]c3n2)cc1)c1ccccc1` was run?
Answer: Its IC50 is > 10 µM.
